From ChEMBL document CHEMBL1122522, “Conformationally restricted retinoids” (1984) come the findings set out here.

The test system of experiment [1] is Cricetinae gen. sp. Put plainly: Activity of compound the was expressed as ratio of active hamster tracheal organ cultures(TOC) to the total cultures at 10e-10 M concentration; 1/7. It counts as functional, Cricetulus griseus, Trachea. In short, it runs like this:
(§1)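 Tracheal organ cultures came from vitamin A-deficient hamsters. Each culture was scored for reversal of keratinization and reported as active cultures out of total cultures at each retinoid concentration tested (10⁻⁸ to 10⁻¹² M). The protocol followed earlier published methods.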

Experiment [2] deals with Cricetinae gen. sp. Nature of the experiment: Molarity required to effect reversal of keratinization in 50% of cultures. Type of experiment: functional, Cricetulus griseus.
In experiment [3] the test system is Cricetinae gen. sp. Put plainly: Activity of compound the was expressed as ratio of active hamster tracheal organ cultures(TOC) to the total cultures at 10e-9 M concentration; 2/7. Type of experiment: functional, Cricetulus griseus, Trachea. In short, it runs like this:
as §1

Experiment [4] relates to Cricetinae gen. sp. Nature of the experiment: Activity of compound the was expressed as ratio of active hamster tracheal organ cultures(TOC) to the total cultures at 10e-8 M concentration; 3/7. It counts as functional, Cricetulus griseus, Trachea. Put shortly: as §1
Experiment [5] addresses T1, Ornithine decarboxylase (Mus musculus) (UniProt P00860).
T1 sequence (whole entry): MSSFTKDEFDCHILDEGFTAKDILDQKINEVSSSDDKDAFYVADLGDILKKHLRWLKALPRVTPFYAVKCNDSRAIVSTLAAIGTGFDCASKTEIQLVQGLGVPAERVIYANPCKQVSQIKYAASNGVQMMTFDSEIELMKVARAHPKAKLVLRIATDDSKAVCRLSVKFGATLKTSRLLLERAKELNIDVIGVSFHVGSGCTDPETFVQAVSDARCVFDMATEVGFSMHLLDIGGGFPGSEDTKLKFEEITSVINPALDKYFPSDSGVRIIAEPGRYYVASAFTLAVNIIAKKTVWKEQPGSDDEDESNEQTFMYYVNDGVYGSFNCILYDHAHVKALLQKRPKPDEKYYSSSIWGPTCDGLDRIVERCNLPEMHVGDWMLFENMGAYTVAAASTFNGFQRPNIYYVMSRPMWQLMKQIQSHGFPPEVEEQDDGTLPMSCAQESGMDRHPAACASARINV
Nature of the experiment: Inhibition of the induction of ornithine decarboxylase in mouse epidermis by the tumor promoter 12-O-tetradecanoylphorbol-13-acetate (ODC) at dose 17 nmol * * inhibition not significant.

The target in experiment [6] is T1, Ornithine decarboxylase (Mus musculus). Put plainly: Inhibition of the induction of ornithine decarboxylase in mouse epidermis by the tumor promoter 12-O-tetradecanoylphorbol-13-acetate (ODC) at dose 1.7 nmol * * inhibition not significant.
The subject of experiment [7] is Cricetinae gen. sp. Put plainly: Activity of compound the was expressed as ratio of active hamster tracheal organ cultures(TOC) to the total cultures at 10e-9 M concentration; 5/19. Type of experiment: functional, Cricetulus griseus, Trachea. Put shortly:
as §1

In experiment [8] the test system is Cricetinae gen. sp. Put plainly: Activity of compound the was expressed as ratio of active hamster tracheal organ cultures(TOC) to the total cultures at 10e-10 M concentration; 2/7. Type of experiment: functional, Cricetulus griseus, Trachea. Put shortly: as §1
For experiment [9], the system named is Cricetinae gen. sp. Put plainly: Molarity required to effect reversal of keratinization in 50% of the cultures. Type of experiment: functional, Cricetulus griseus. In short, it runs like this:
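Tracheal organ cultures from vitamin A-deficient hamsters were scored for reversal of keratinization across a range of molar retinoid concentrations. The value is the concentration reversing keratinization in 50% of cultures, read from active/total culture counts.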

For experiment [10], the system named is Cricetinae gen. sp. Nature of the experiment: Activity of compound the was expressed as ratio of active hamster tracheal organ cultures(TOC) to the total cultures at 10e-9 M concentration; 1/6. It counts as functional, Cricetulus griseus, Trachea. In short, it runs like this:
as §1

Experiment [11] addresses T1, Ornithine decarboxylase (Mus musculus). Nature of the experiment: Inhibition of the induction of ornithine decarboxylase in mouse epidermis by the tumor promoter 12-O-tetradecanoylphorbol-13-acetate (ODC) at dose 17 nmol; Inhibition not significant.
Experiment [12] has the same target. Nature of the experiment: Inhibition of the induction of ornithine decarboxylase in mouse epidermis by the tumor promoter 12-O-tetradecanoylphorbol-13-acetate (ODC) at dose 1.7 nmol; Inhibition not significant.
In experiment [13] the test system is Cricetinae gen. sp. Nature of the experiment: Activity of compound the was expressed as ratio of active hamster tracheal organ cultures(TOC) to the total cultures at 10e-10 M concentration; 12/14. It counts as functional, Cricetulus griseus, Trachea. In short, it runs like this: as §1
Experiment [14] concerns Cricetinae gen. sp. Put plainly: Activity of compound the was expressed as ratio of active hamster tracheal organ cultures(TOC) to the total cultures at 10e-8 M concentration; 7/7. Type of experiment: functional, Cricetulus griseus, Trachea. To be noted: at 0.01 µM.
The subject of experiment [15] is Cricetinae gen. sp. Nature of the experiment: Activity of compound the was expressed as ratio of active hamster tracheal organ cultures(TOC) to the total cultures at 10e-9 M concentration; 7/7. It counts as functional, Cricetulus griseus, Trachea. In short, it runs like this: as §1
The species named for experiment [16] is Mus musculus. Nature of the experiment: Tested for relative activity in a 20-week anti-papilloma experiment in female CD-1 mice at dose 170 nmol. It counts as functional. Put shortly: (§2)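 Female Charles River CD-1 mice, 8 weeks old, in random groups of 25–30, were shaved 2 days before initiation with 200 nmol DMBA in acetone on the back. From 2 weeks on, 8.5 nmol TPA was applied twice weekly for 20 weeks. Retinoid in 0.2 mL acetone, or acetone alone for controls, was given 1 h before each TPA dose. Papillomas were counted weekly, and mean papillomas per mouse were compared with controls at 20 weeks.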

The species entered for experiment [17] is Mus musculus. Put plainly: Tested for relative activity in a 20-week anti-papilloma experiment in female CD-1 mice at dose 17 nmol. Type of experiment: functional. In short, it runs like this: as §2
Experiment [18] is filed under the species Mus musculus. Nature of the experiment: Percent decrease in average number of papillomas 170 at dose. Type of experiment: functional. In short, it runs like this:
as §2

Experiment [19] is filed under the species Mus musculus. Nature of the experiment: Percent decrease in average number of papillomas 17 at dose. Type of experiment: functional. In short, it runs like this: as §2
In experiment [20] the target is T1, Ornithine decarboxylase (Mus musculus). Nature of the experiment: TInhibition of the induction of ornithine decarboxylase in mouse epidermis by the tumor promoter 12-O-tetradecanoylphorbol-13-acetate (ODC) at dose 1.7 nmol.
Experiment [21] has the same target. Put plainly: Inhibition of the induction of ornithine decarboxylase in mouse epidermis by the tumor promoter 12-O-tetradecanoylphorbol-13-acetate (ODC)) at dose 17 nmol.
The nature of experiment [22]: Mortality range in days at dose 300 umol/kg day; 14-15. Type of experiment: functional, Mus musculus. Put shortly: (§3)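 Adult female Swiss mice (20–25 g) had chow and water ad libitum. The retinoid was homogenized as a suspension in aqueous 8% Cremophor EL plus 10% propylene glycol. It was given ip as 10 weekday injections over 14 days. Controls received vehicle alone. Survivors were weighed on days 1, 5, 10 and 15, and dates of death were recorded. Survival was scored at days 8 and 15.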

Experiment [23] in a line: Mortality range in days at dose 600 umol/kg day; 9-10. Type of experiment: functional, Mus musculus. In short, it runs like this: as §3
Experiment [24] is described as follows: Percent survivors at dose 100 umol/kg day. Type of experiment: functional, Mus musculus. Put shortly: as §3
Experiment [25] is described as follows: Percent survivors at dose 200 umol/kg day. It counts as functional, Mus musculus. In short, it runs like this:
as §3

Experiment [26] can be described thus: Percent survivors at dose 300 umol/kg day. Type of experiment: functional, Mus musculus. In short, it runs like this:
as §3

Experiment [27] can be described thus: Percent survivors at dose 30 umol/kg day. Type of experiment: functional, Mus musculus. In short, it runs like this:
as §3

The nature of experiment [28]: Percent survivors at dose 600 umol/kg day. It counts as functional, Mus musculus. In short, it runs like this: as §3
Experiment [29] deals with Cricetinae gen. sp. Nature of the experiment: Activity of compound the was expressed as ratio of active hamster tracheal organ cultures(TOC) to the total cultures at 10e-10 M concentration; 6/13. Type of experiment: functional, Cricetulus griseus, Trachea. In short, it runs like this: as §1
Experiment [30] deals with Cricetinae gen. sp. Nature of the experiment: Activity of compound the was expressed as ratio of active hamster tracheal organ cultures(TOC) to the total cultures at 10e-11 M concentration; 1/5. Type of experiment: functional, Cricetulus griseus, Trachea. Put shortly:
as §1

In experiment [31] the test system is Cricetinae gen. sp. Nature of the experiment: Activity of compound the was expressed as ratio of active hamster tracheal organ cultures(TOC) to the total cultures at 10e-9 M concentration; 11/12. Type of experiment: functional, Cricetulus griseus, Trachea. Put shortly:
as §1

A word on the inhibition: it is how much of the control response was suppressed. A high value points to a strong effect.

For the compound `CCOC(=O)c1ccc([C@H]2CC2c2ccc3c(c2)C2CCC3C2)cc1` (stereo partly drawn), the Activity in the experiment on Cricetinae gen. sp. [1] turned out to be 1%; with Cricetinae gen. sp. [3], 29%; with Cricetinae gen. sp. [4] it was 3%. For the same compound, in the experiment with Cricetinae gen. sp. [2], the ED50 was greater than 1e-08. The inhibition in experiment [5] worked out at 4%; in [6], 0%.
As to `CCOC(=O)/C=C(C)/C=C/C=C(C)/C=C/C1=CC2CCC1C2` (stereo not drawn), the ED50 in the experiment on Cricetinae gen. sp. [2] is greater than 1e-09. Also, in the experiment on Cricetinae gen. sp. [7], the Activity came out at 26%.
As for `CCOC(=O)c1cccc(/C=C(C)/C=C/C2=C(C)CCCC2(C)C)c1`, the figures for the Activity in the experiment with Cricetinae gen. sp. [8] and with Cricetinae gen. sp. [10] were 2% and 1%, respectively. Besides, the ED50 with Cricetinae gen. sp. [9] is recorded as greater than 1e-08. The results for the inhibition in experiment [11] and in experiment [12] were 6% and 13%, respectively.
Turning to `C/C(=C\c1ccc(C(=O)O)cc1)c1ccc2c(c1)C(C)(C)CCS2`, the Activity in the experiment on Cricetinae gen. sp. [13] was 12%; in the experiment with Cricetinae gen. sp. [14], 7%; in the experiment on Cricetinae gen. sp. [15], 100%; in the experiment listed under Mus musculus [16], 38%; in the experiment listed under Mus musculus [17], 53%. Moreover, the ED50 in the experiment with Cricetinae gen. sp. [2] is given as 5e-11. Further, the Decrease in the experiment filed under Mus musculus [18] is 93.6%; in the experiment filed under Mus musculus [19], 93.4%. The inhibition in experiment [20] came to 68%; in [21], 85%. In addition, the Mortality range in experiment [22] is 15 days; in experiment [23] it was 10 days. For the same compound, the “Survivors at day 8” value in experiment [24], in [25], in experiment [26] and in experiment [28] was 100% each time. For the same compound, the “Survivors at day 15” value in experiment [24] was 100%; in experiment [26], 80%; in experiment [27] it was 100%; in experiment [28] it was 0%.
As for `CC1=C(/C=C/c2ccc3cc(C(=O)O)ccc3c2)C(C)(C)CCC1`, the Activity was 6% with Cricetinae gen. sp. [29], 1% in the experiment with Cricetinae gen. sp. [30], 92% in the experiment with Cricetinae gen. sp. [31] and 7% in the experiment with Cricetinae gen. sp. [14]. The ED50 in the experiment on Cricetinae gen. sp. [2] was 1e-10.
